VIM-2 inhibitor: blocks Pseudomonas aeruginosa VIM-2 metallo-beta-lactamase | purified VIM-2, nitrocefin hydrolysis, epi-absorbance fluorescence | inhibition, % at 5.6 µM | 290,000 tested, 0.89% active;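 active = inhibition above the mean of all tested compounds plus 3 SD, cutoff set per screening run, cut at about 7.5% in these data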;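 note: red hydrolysis product quenches plate fluorescence so inhibitors raise well fluorescence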
697 NFkB inh: lowers PMA/ionomycin-induced NF-kB signal in 697 B cells; 697 B-cell NF-kB luciferase reporter, 16 h; inhibition, % at 4 µM; 330,000 tested, 0.33% active; AID 435022; in the data active = inhibition above about 35%
Mdm2 MdmX PPI: disrupts the human Mdm2-MdmX interaction; O15151+Q00987; SaOS-2 split-luciferase Mdm2/MdmX complementation, luminescence; inhibition, % at 8 µM; 330,000 tested, 3% active; AID 485346;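 active = inhibition of at least 50% at 8 µM in the primary screen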
Target sequence (O15151 whole entry, looked up): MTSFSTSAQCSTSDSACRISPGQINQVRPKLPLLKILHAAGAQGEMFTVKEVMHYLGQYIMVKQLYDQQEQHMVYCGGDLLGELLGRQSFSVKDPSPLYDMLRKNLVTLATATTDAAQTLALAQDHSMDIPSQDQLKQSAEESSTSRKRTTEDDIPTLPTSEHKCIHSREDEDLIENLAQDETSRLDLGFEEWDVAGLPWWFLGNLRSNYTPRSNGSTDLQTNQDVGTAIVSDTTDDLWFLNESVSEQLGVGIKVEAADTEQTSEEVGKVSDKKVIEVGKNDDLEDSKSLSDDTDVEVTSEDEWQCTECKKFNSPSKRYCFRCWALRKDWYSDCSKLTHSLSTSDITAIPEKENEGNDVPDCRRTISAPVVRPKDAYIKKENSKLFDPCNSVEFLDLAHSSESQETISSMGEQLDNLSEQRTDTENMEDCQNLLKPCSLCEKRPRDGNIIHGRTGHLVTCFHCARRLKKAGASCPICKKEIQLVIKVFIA
Target sequence (Q00987 whole entry, looked up): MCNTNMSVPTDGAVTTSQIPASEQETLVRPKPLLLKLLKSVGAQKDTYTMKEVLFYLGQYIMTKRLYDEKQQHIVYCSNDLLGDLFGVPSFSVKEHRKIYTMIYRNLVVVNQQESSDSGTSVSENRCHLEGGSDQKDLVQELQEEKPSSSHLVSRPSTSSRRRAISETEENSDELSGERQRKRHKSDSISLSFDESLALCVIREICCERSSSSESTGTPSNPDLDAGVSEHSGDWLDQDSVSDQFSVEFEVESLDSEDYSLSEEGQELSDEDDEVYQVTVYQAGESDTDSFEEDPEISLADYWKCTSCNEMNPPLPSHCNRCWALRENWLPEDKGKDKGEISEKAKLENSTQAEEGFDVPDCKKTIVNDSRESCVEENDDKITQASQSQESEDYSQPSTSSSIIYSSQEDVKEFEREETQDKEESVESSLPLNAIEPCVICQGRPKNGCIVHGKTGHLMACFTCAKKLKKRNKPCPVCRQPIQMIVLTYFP
aSyn 5UTR inh: MLPCN primary screen, SNCA 5' untranslated region. alpha-synuclein 5'UTR reporter, inhibitor activity. inhibition, % (tested at 7.5 µM). 300,000 tested, 0.82% active; in the data active = inhibition above about 60%;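 note: H4 neuroglioblastoma cells stably carrying SNCA 5'UTR luciferase fusion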
IMP-1 inhibitor: inhibitors of Pseudomonas aeruginosa IMP-1 metallo-beta-lactamase. purified IMP-1, nitrocefin hydrolysis, epi-absorbance fluorescence. inhibition, % at 5.6 µM. 290,000 tested, 0.45% active;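 active = inhibition above the mean plus 3 SD of all compounds in the same screening run, cut at about 4.5% in these data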
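Assay system: purified recombinant IMP-1 beta-lactamase. Input: IMP-1 0.2 nM before substrate addition. Buffer or medium: Zinc- and detergent-supplemented HEPES buffer, pH 7.1. Schedule: 25 °C, 15 min preincubation, 25 min reaction. Signal: Epi-absorbance fluorescence, 480 nm excitation, 530 nm emission. Evaluation: percent inhibition from optical density relative to buffer-blank wells.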
Jurkat NFkB inh: inhibitors of the PMA/ionomycin-induced NF-kB reporter in Jurkat cells. PMA/ionomycin-induced NF-kB luciferase reporter, luminescence. inhibition, % at 4 µM. 330,000 tested, 0.53% active. AID 435003; in the data active = inhibition above about 50%
Jurkat NFkB conf: lowers PMA/ionomycin-induced NF-kB signal in Jurkat cells. inhibition, % at 4 µM. AID 435020. shares compounds with Jurkat NFkB inh. Jurkat NF-kB luciferase, 16 h. 2,700 tested, 27% active;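 active = inhibition reaching about 45% at 4 µM in either replicate, limit read from the data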
697 NFkB conf: inhibitors of the PMA/ionomycin-induced NF-kB reporter in 697 B cells, retest; 697 B-cell NF-kB luciferase, 16 h; 2,000 tested, 35% active; shares compounds with 697 NFkB inh; AID 449746; inhibition, % at 4 µM; in the data active = inhibition mostly above about 28%, no sharp cut-off; inactive = mostly below about 22%
Mdm2-MdmX conf: human Mdm2/MdmX binding inhibition, confirmed; shares compounds with Mdm2 MdmX PPI; luminescent assay; inhibition, % at 8 µM; 10,000 tested, 55% active; AID 489028; in the data active = inhibition above about 40%
Full FLuc ctr: full-length luciferase inhibition in Mdm2/MdmX counter-screen; shares compounds with Mdm2 MdmX PPI; SaOS-2 full-length luciferase counterscreen, luminescence; inhibition, % at 8 µM; 6,200 tested, 77% active; AID 504607;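 active = mean inhibition at 8 µM reaching about 37%, which flags the compound as non-specific, limit read from the data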;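 note: p53-null SaOS-2 cells with luciferase driven by a doxycycline-inducible promoter; compound on cells about two nights before reading with doxycycline added after day one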
Large screens that a line does not name were inactive (follow-up assays come after a bar, where shown). Shown are actives, neighbours in structure and some others; about 4.7% of the full set was active somewhere.

Cc1ccc(-c2nc3cc(NC(=O)C(C)C)ccc3o2)cc1C	none | Jurkat NFkB conf inactive | 697 NFkB conf inactive
COc1cc(-c2noc(C)c2/C=C/c2ccc(OC(C)=O)cc2)cc(OC)c1OC	Mdm2 MdmX PPI 84.3, aSyn 5UTR inh 95.2, Jurkat NFkB inh 67.5 | Jurkat NFkB conf 49.0 | Mdm2-MdmX conf 90.3 | Full FLuc ctr 94.0
O=C(Nc1ccc2ccccc2n1)c1ccccc1Cl	none | 697 NFkB conf inactive
O=C(NCc1ccc2c(c1)OCO2)c1cccc(S(=O)(=O)N2CCCC2)c1	none
COC(=O)/C(=C\Nc1ccc(Cl)cc1Cl)NC(=O)c1ccc(OC)cc1	Mdm2 MdmX PPI 51.7, Jurkat NFkB inh 66.3 | Jurkat NFkB conf inactive | Mdm2-MdmX conf 42.6 | Full FLuc ctr 69.6
CCCCCCCCCCCCCCCC[n+]1ccc(C(N)=O)cc1	Mdm2 MdmX PPI 78.1, Jurkat NFkB inh 55.7 (no result: aSyn 5UTR inh) | Jurkat NFkB conf inactive | Mdm2-MdmX conf 77.0 | Full FLuc ctr 57.4
Cc1cc2nc(C)n3c4ccccc4nc3n2n1	none
CCN(CCCNC(=O)C1CCCN(S(=O)(=O)c2cnc[nH]2)C1)c1ccccc1 (configuration not stated)	none
C=CCn1c(CCC(=O)O)ccc1-c1ccc(OC)cc1	none
Cc1ccc(-c2nnc(-c3ccccc3Br)o2)cc1	none | 697 NFkB conf inactive
NC(=O)c1cnn2c(C(F)(F)F)cc(-c3ccccc3)nc12	none
Nc1cc([N+](=O)[O-])ccc1N1C(=O)CCCC1=O	none
COc1cc(C(=O)NC(=S)N2CCN(C)CC2)cc(OC)c1OC	none (no result: VIM-2 inhibitor, aSyn 5UTR inh, IMP-1 inhibitor)
N/C(=C\C(=O)c1cc(Cl)ccc1O)C(Cl)(Cl)Cl	Mdm2 MdmX PPI 94.7, Jurkat NFkB inh 64.0 | Jurkat NFkB conf inactive | Mdm2-MdmX conf 56.8 | Full FLuc ctr 54.4
CCOc1ccc(/C=C/C(O)=C2/C(=O)NC3(C)CC2c2ccccc2O3)cc1OC (configuration not stated)	Mdm2 MdmX PPI 83.1, Jurkat NFkB inh 63.8 | Jurkat NFkB conf inactive | Mdm2-MdmX conf 89.7 | Full FLuc ctr inactive
O=C(Nc1cccc2ccccc12)c1ccc(OC(=S)N2CCOCC2)cc1	none | 697 NFkB conf inactive
COC(=O)c1nn(-c2ccc3c(c2)OCO3)cc1O	none
COc1ccccc1N(CC(O)Cn1c2ccccc2c2ccccc21)S(=O)(=O)c1ccccc1 (configuration not stated)	none
Brc1ccc(OCc2nnc(SCC3CCCCC3)o2)cc1	none
CCn1cnnc1SCC(=O)NCC1COc2ccccc2O1 (configuration not stated)	none (no result: VIM-2 inhibitor, aSyn 5UTR inh, IMP-1 inhibitor)
N#C/C(=N\Nc1cccc(F)c1)C(=N)N1CCCCCC1	none | Jurkat NFkB conf inactive
O=C(CSc1cc(Cl)ccc1Cl)Nc1ccc(N2CCOCC2)cc1	none (no result: VIM-2 inhibitor, aSyn 5UTR inh, IMP-1 inhibitor)
COCCn1c(=O)c2c(nc3n2CCN3c2ccc(C)cc2)n(C)c1=O	none (no result: 697 NFkB inh, Mdm2 MdmX PPI, aSyn 5UTR inh, Jurkat NFkB inh)
CC(=O)N1N=C(c2ccc(Br)cc2)OC1(C)CC(=O)Nc1ccccc1 (configuration not stated)	none
COc1ccc(Cl)cc1NC(=O)CN(C)C1CCCCC1	none
COc1ccc(-c2n[nH]c(=S)n2-c2ccc(C)cc2)cc1OC	none
C(=N\Nc1nc(N2CCOCC2)nc(N2CCOCC2)n1)/c1cccnc1	none
CCCCCc1ccc(OCCC[n+]2ccccc2)c(CCCCC)c1	697 NFkB inh 60.1, Mdm2 MdmX PPI 88.6, Jurkat NFkB inh 62.7 | Jurkat NFkB conf 54.9 | 697 NFkB conf 56.7 | Mdm2-MdmX conf 75.7 | Full FLuc ctr inactive
O=c1cc(N2CCCCCC2)[nH]c(=O)n1-c1ccccc1Cl	none
COc1ccc(-c2c(C)nc3c(-c4ccsc4)cnn3c2N)cc1	none | Jurkat NFkB conf inactive | 697 NFkB conf inactive
COc1cc2c(c(OC)c1OC)-c1ccc(OC)c(=O)cc1[C@@H](NC(C)=O)CC2	Mdm2 MdmX PPI 73.3, aSyn 5UTR inh 95.7, Jurkat NFkB inh 71.0 | Jurkat NFkB conf 68.9 | 697 NFkB conf inactive | Mdm2-MdmX conf 40.8 | Full FLuc ctr 97.7
O=C(NC1CC1)c1cc(-c2ccc(Br)cc2)nc2ccccc12	none (no result: VIM-2 inhibitor, aSyn 5UTR inh, IMP-1 inhibitor)
COc1cccc(-c2cc(=O)c3cc(NC(=O)c4ccc(N(C)C)cc4)ccc3[nH]2)c1	Mdm2 MdmX PPI 65.0, aSyn 5UTR inh 115.0, Jurkat NFkB inh 87.3 | Jurkat NFkB conf 57.1 | Mdm2-MdmX conf 60.0 | Full FLuc ctr 71.1
O=CN1c2ccccc2CSc2ccccc21	none (no result: VIM-2 inhibitor, IMP-1 inhibitor)
O=C(/C=C\Nc1ccc2c(c1)OCO2)c1ccccn1	Mdm2 MdmX PPI 72, aSyn 5UTR inh 118, Jurkat NFkB inh 55 | Jurkat NFkB conf inactive | Mdm2-MdmX conf 65 | Full FLuc ctr 39
Cc1nn(Cc2ccccc2)c(Cl)c1/C=C/C(=O)OCC(=O)NC(C)C(C)C (configuration not stated)	none
Nc1ccccc1C#CC(=O)c1ccccc1	Mdm2 MdmX PPI 96.0, Jurkat NFkB inh 51.8 | Jurkat NFkB conf inactive | Mdm2-MdmX conf 62.7 | Full FLuc ctr 55.5
CSc1nc2ccccc2cc1/C=C(\C#N)c1cccc(Cl)c1	Mdm2 MdmX PPI 57.1, Jurkat NFkB inh 54.1 | Jurkat NFkB conf inactive | Mdm2-MdmX conf 56.0 | Full FLuc ctr 57.8
COc1cc(C(=O)Nc2ccc3c(c2)CCN3C(C)=O)cc(OC)c1OC	Mdm2 MdmX PPI 59.3, aSyn 5UTR inh 96.9, Jurkat NFkB inh 67.7 | Jurkat NFkB conf inactive | Mdm2-MdmX conf 58.8 | Full FLuc ctr 62.0
COc1ccc(NC(=O)C(NC(=O)c2ccccc2)C(C)C)cc1 (configuration not stated)	none
COc1ccc(-c2cc3ccc(OCC(C)=O)cc3oc2=O)cc1	none | Jurkat NFkB conf inactive
COc1ccccc1-c1nnc2n1N=C(c1ccc(O)c(O)c1)CS2	Mdm2 MdmX PPI 50, aSyn 5UTR inh 97, Jurkat NFkB inh 81 | Jurkat NFkB conf 55 | Mdm2-MdmX conf 58 | Full FLuc ctr 140
O=C(CN1C(=O)c2ccccc2S1(=O)=O)c1ccc2c(c1)OCCO2	697 NFkB inh 93.3, Mdm2 MdmX PPI 98.4, aSyn 5UTR inh 111.2, Jurkat NFkB inh 94.4 | Jurkat NFkB conf 91.7 | 697 NFkB conf 92.0 | Mdm2-MdmX conf 99.2 | Full FLuc ctr 56.2
O=C(O)c1ccccc1NSc1ccccc1[N+](=O)[O-]	none
C=CCn1c(SCC(=O)Nc2sccc2C(N)=O)nc2ccc(Cl)cc2c1=O	none
CC(=O)c1c(C(C)=O)c(C)n(-c2ccc(C)c(NC(=O)c3ccccc3Cl)c2)c1C	none

Screens as filed in PubChem.
